Assay results from ChEMBL document CHEMBL5058577, “EUbOPEN Chemogenomics Library 2 (Multiplex)” (2022).

Tested on: U2OS
Test: Multiplex assay against U2OS
Format: toxicity, cell-based
Details: human
Procedure, shortened: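 Per cents of healthy-nucleus cells form the tubulin, mitochondrial-mass and membrane-permeability phenotype values. Live cells were stained at seeding with Hoechst33342, BioTracker Green Microtubule Cytoskeleton Dye, MitoTracker Red and Annexin V Alexa Fluor 680. After compound addition they were imaged on a CQ1 microscope at 37°C and 5% CO2, and CellPathfinder machine-learning gating split them into Hoechst high-intensity objects or normal cells, normal cells into healthy, pyknosed or fragmented nuclei, and pyknosed cells into mitotic or apoptotic.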

[1] = 12 h, 1 µM, compound concentration 1 uM, replicate 1
[2] = 12 h, 1 µM, compound concentration 1 uM, replicate 2
[3] = 12 h, 10 µM, compound concentration 10 uM, replicate 1
[4] = 12 h, 10 µM, compound concentration 10 uM, replicate 2
[5] = 24 h, 1 µM, compound concentration 1 uM, replicate 1
[6] = 24 h, 1 µM, compound concentration 1 uM, replicate 2
[7] = 24 h, 10 µM, compound concentration 10 uM, replicate 1
[8] = 24 h, 10 µM, compound concentration 10 uM, replicate 2
[9] = 48 h, 1 µM, compound concentration 1 uM, replicate 1
[10] = 48 h, 1 µM, compound concentration 1 uM, replicate 2
[11] = 48 h, 10 µM, compound concentration 10 uM, replicate 1
[12] = 48 h, 10 µM, compound concentration 10 uM, replicate 2

O=C(O)CCC/C=C\CC1C(O)CC(O)C1/C=C/C(O)COc1cccc(Cl)c1 (centres undefined) [CLOPROSTENOL]
Population Apoptotic (%) [1]: 77%
Population Fragmented Nuclei (%) [1]: 30%
Population Healthy Nuclei (%) [1]: 60%
Population Hoechst High Intensity Objects (%) [1]: 3%
Population Membrane Permeable-Phenotype (%) [1]: 2%
Population Mitochondria Different-Phenotype (%) [1]: 0%
Population Mitotic Cells (%) [1]: 22%
Population Normal (%) [1]: 96%
Population Pyknosed Nuclei (%) [1]: 9%
Population Tubulin-Different-Phenotype (%) [1]: 1%
Total Cell Count [1]: 201
Population Apoptotic (%) [2]: 75%
Population Fragmented Nuclei (%) [2]: 11%
Population Healthy Nuclei (%) [2]: 82%
Population Hoechst High Intensity Objects (%) [2]: 0%
Population Membrane Permeable-Phenotype (%) [2]: 6%
Population Mitochondria Different-Phenotype (%) [2]: 3%
Population Mitotic Cells (%) [2]: 25%
Population Normal (%) [2]: 100%
Population Pyknosed Nuclei (%) [2]: 6%
Population Tubulin-Different-Phenotype (%) [2]: 2%
Total Cell Count [2]: 129
Population Apoptotic (%) [3]: 92%
Population Fragmented Nuclei (%) [3]: 28%
Population Healthy Nuclei (%) [3]: 60%
Population Hoechst High Intensity Objects (%) [3]: 2%
Population Membrane Permeable-Phenotype (%) [3]: 8%
Population Mitochondria Different-Phenotype (%) [3]: 1%
Population Mitotic Cells (%) [3]: 7%
Population Normal (%) [3]: 97%
Population Pyknosed Nuclei (%) [3]: 10%
Population Tubulin-Different-Phenotype (%) [3]: 3%
Total Cell Count [3]: 272
Population Apoptotic (%) [4]: 45%
Population Fragmented Nuclei (%) [4]: 9%
Population Healthy Nuclei (%) [4]: 81%
Population Hoechst High Intensity Objects (%) [4]: 0%
Population Membrane Permeable-Phenotype (%) [4]: 9%
Population Mitochondria Different-Phenotype (%) [4]: 6%
Population Mitotic Cells (%) [4]: 54%
Population Normal (%) [4]: 100%
Population Pyknosed Nuclei (%) [4]: 8%
Total Cell Count [4]: 131
Population Apoptotic (%) [5]: 81%
Population Fragmented Nuclei (%) [5]: 24%
Population Healthy Nuclei (%) [5]: 63%
Population Hoechst High Intensity Objects (%) [5]: 1%
Population Membrane Permeable-Phenotype (%) [5]: 4%
Population Mitochondria Different-Phenotype (%) [5]: 2%
Population Mitotic Cells (%) [5]: 18%
Population Normal (%) [5]: 98%
Population Pyknosed Nuclei (%) [5]: 11%
Population Tubulin-Different-Phenotype (%) [5]: 2%
Total Cell Count [5]: 237
Population Apoptotic (%) [6]: 75%
Population Fragmented Nuclei (%) [6]: 15%
Population Healthy Nuclei (%) [6]: 77%
Population Hoechst High Intensity Objects (%) [6]: 0%
Population Membrane Permeable-Phenotype (%) [6]: 6%
Population Mitotic Cells (%) [6]: 25%
Population Normal (%) [6]: 100%
Population Pyknosed Nuclei (%) [6]: 7%
Population Tubulin-Different-Phenotype (%) [6]: 4%
Total Cell Count [6]: 157
Population Apoptotic (%) [7]: 90%
Population Fragmented Nuclei (%) [7]: 23%
Population Healthy Nuclei (%) [7]: 66%
Population Hoechst High Intensity Objects (%) [7]: 2%
Population Membrane Permeable-Phenotype (%) [7]: 7%
Population Mitochondria Different-Phenotype (%) [7]: 2%
Population Mitotic Cells (%) [7]: 10%
Population Normal (%) [7]: 97%
Population Pyknosed Nuclei (%) [7]: 10%
Population Tubulin-Different-Phenotype (%) [7]: 3%
Total Cell Count [7]: 306
Population Apoptotic (%) [8]: 70%
Population Fragmented Nuclei (%) [8]: 11%
Population Healthy Nuclei (%) [8]: 82%
Population Hoechst High Intensity Objects (%) [8]: 0%
Population Membrane Permeable-Phenotype (%) [8]: 11%
Population Mitochondria Different-Phenotype (%) [8]: 4%
Population Mitotic Cells (%) [8]: 30%
Population Normal (%) [8]: 100%
Population Pyknosed Nuclei (%) [8]: 5%
Population Tubulin-Different-Phenotype (%) [8]: 4%
Total Cell Count [8]: 177
Population Apoptotic (%) [9]: 89%
Population Fragmented Nuclei (%) [9]: 20%
Population Healthy Nuclei (%) [9]: 70%
Population Hoechst High Intensity Objects (%) [9]: 1%
Population Membrane Permeable-Phenotype (%) [9]: 2%
Population Mitochondria Different-Phenotype (%) [9]: 1%
Population Mitotic Cells (%) [9]: 10%
Population Normal (%) [9]: 98%
Population Pyknosed Nuclei (%) [9]: 8%
Population Tubulin-Different-Phenotype (%) [9]: 0%
Total Cell Count [9]: 344
Population Apoptotic (%) [10]: 81%
Population Fragmented Nuclei (%) [10]: 11%
Population Healthy Nuclei (%) [10]: 81%
Population Hoechst High Intensity Objects (%) [10]: 0%
Population Membrane Permeable-Phenotype (%) [10]: 6%
Population Mitochondria Different-Phenotype (%) [10]: 3%
Population Mitotic Cells (%) [10]: 18%
Population Normal (%) [10]: 99%
Population Pyknosed Nuclei (%) [10]: 7%
Population Tubulin-Different-Phenotype (%) [10]: 2%
Total Cell Count [10]: 229
Population Apoptotic (%) [11]: 91%
Population Fragmented Nuclei (%) [11]: 18%
Population Healthy Nuclei (%) [11]: 67%
Population Hoechst High Intensity Objects (%) [11]: 3%
Population Membrane Permeable-Phenotype (%) [11]: 6%
Population Mitochondria Different-Phenotype (%) [11]: 1%
Population Mitotic Cells (%) [11]: 8%
Population Normal (%) [11]: 96%
Population Pyknosed Nuclei (%) [11]: 14%
Population Tubulin-Different-Phenotype (%) [11]: 4%
Total Cell Count [11]: 396
Population Apoptotic (%) [12]: 84%
Population Fragmented Nuclei (%) [12]: 12%
Population Healthy Nuclei (%) [12]: 82%
Population Hoechst High Intensity Objects (%) [12]: 2%
Population Membrane Permeable-Phenotype (%) [12]: 10%
Population Mitochondria Different-Phenotype (%) [12]: 2%
Population Mitotic Cells (%) [12]: 15%
Population Normal (%) [12]: 97%
Population Pyknosed Nuclei (%) [12]: 5%
Total Cell Count [12]: 246

CN1C[C@H](C(=O)N[C@]2(C)O[C@@]3(O)[C@@H]4CCCN4C(=O)[C@H](Cc4ccccc4)N3C2=O)C[C@@H]2c3cccc4[nH]cc(c34)C[C@H]21.CS(=O)(=O)O [DIHYDROERGOTAMINE MESYLATE]
Population Apoptotic (%) [1]: 82%
Population Fragmented Nuclei (%) [1]: 24%
Population Healthy Nuclei (%) [1]: 65%
Population Hoechst High Intensity Objects (%) [1]: 1%
Population Membrane Permeable-Phenotype (%) [1]: 6%
Population Mitochondria Different-Phenotype (%) [1]: 2%
Population Mitotic Cells (%) [1]: 17%
Population Normal (%) [1]: 98%
Population Pyknosed Nuclei (%) [1]: 10%
Population Tubulin-Different-Phenotype (%) [1]: 2%
Total Cell Count [1]: 233
Population Apoptotic (%) [2]: 84%
Population Fragmented Nuclei (%) [2]: 23%
Population Healthy Nuclei (%) [2]: 63%
Population Membrane Permeable-Phenotype (%) [2]: 14%
Population Mitochondria Different-Phenotype (%) [2]: 1%
Population Mitotic Cells (%) [2]: 15%
Population Pyknosed Nuclei (%) [2]: 13%
Population Tubulin-Different-Phenotype (%) [2]: 7%
Total Cell Count [2]: 101
Population Apoptotic (%) [3]: 71%
Population Fragmented Nuclei (%) [3]: 19%
Population Healthy Nuclei (%) [3]: 73%
Population Hoechst High Intensity Objects (%) [3]: 2%
Population Membrane Permeable-Phenotype (%) [3]: 5%
Population Mitochondria Different-Phenotype (%) [3]: 1%
Population Mitotic Cells (%) [3]: 28%
Population Normal (%) [3]: 97%
Population Pyknosed Nuclei (%) [3]: 7%
Population Tubulin-Different-Phenotype (%) [3]: 3%
Total Cell Count [3]: 298
Population Apoptotic (%) [4]: 100%
Population Healthy Nuclei (%) [4]: 77%
Population Hoechst High Intensity Objects (%) [4]: 1%
Population Mitochondria Different-Phenotype (%) [4]: 0%
Population Mitotic Cells (%) [4]: 0%
Population Normal (%) [4]: 98%
Population Pyknosed Nuclei (%) [4]: 2%
Population Tubulin-Different-Phenotype (%) [4]: 0%
Total Cell Count [4]: 144
Population Apoptotic (%) [5]: 89%
Population Fragmented Nuclei (%) [5]: 23%
Population Healthy Nuclei (%) [5]: 67%
Population Hoechst High Intensity Objects (%) [5]: 0%
Population Membrane Permeable-Phenotype (%) [5]: 2%
Population Mitochondria Different-Phenotype (%) [5]: 0%
Population Mitotic Cells (%) [5]: 10%
Population Normal (%) [5]: 99%
Population Pyknosed Nuclei (%) [5]: 9%
Population Tubulin-Different-Phenotype (%) [5]: 2%
Total Cell Count [5]: 307
Population Apoptotic (%) [6]: 100%
Population Fragmented Nuclei (%) [6]: 21%
Population Healthy Nuclei (%) [6]: 65%
Population Hoechst High Intensity Objects (%) [6]: 1%
Population Membrane Permeable-Phenotype (%) [6]: 8%
Population Mitochondria Different-Phenotype (%) [6]: 2%
Population Mitotic Cells (%) [6]: 0%
Population Normal (%) [6]: 98%
Population Pyknosed Nuclei (%) [6]: 13%
Population Tubulin-Different-Phenotype (%) [6]: 4%
Total Cell Count [6]: 132
Population Apoptotic (%) [7]: 88%
Population Fragmented Nuclei (%) [7]: 18%
Population Healthy Nuclei (%) [7]: 73%
Population Hoechst High Intensity Objects (%) [7]: 1%
Population Membrane Permeable-Phenotype (%) [7]: 4%
Population Mitochondria Different-Phenotype (%) [7]: 2%
Population Mitotic Cells (%) [7]: 11%
Population Normal (%) [7]: 98%
Population Pyknosed Nuclei (%) [7]: 8%
Population Tubulin-Different-Phenotype (%) [7]: 2%
Total Cell Count [7]: 337
Population Apoptotic (%) [8]: 92%
Population Fragmented Nuclei (%) [8]: 16%
Population Healthy Nuclei (%) [8]: 75%
Population Mitotic Cells (%) [8]: 7%
Population Tubulin-Different-Phenotype (%) [8]: 1%
Total Cell Count [8]: 163
Population Apoptotic (%) [9]: 80%
Population Fragmented Nuclei (%) [9]: 14%
Population Healthy Nuclei (%) [9]: 78%
Population Hoechst High Intensity Objects (%) [9]: 2%
Population Membrane Permeable-Phenotype (%) [9]: 2%
Population Mitochondria Different-Phenotype (%) [9]: 2%
Population Mitotic Cells (%) [9]: 19%
Population Normal (%) [9]: 97%
Population Pyknosed Nuclei (%) [9]: 7%
Population Tubulin-Different-Phenotype (%) [9]: 1%
Total Cell Count [9]: 427
Population Apoptotic (%) [10]: 90%
Population Fragmented Nuclei (%) [10]: 11%
Population Healthy Nuclei (%) [10]: 76%
Population Hoechst High Intensity Objects (%) [10]: 1%
Population Membrane Permeable-Phenotype (%) [10]: 6%
Population Mitotic Cells (%) [10]: 10%
Population Normal (%) [10]: 98%
Population Pyknosed Nuclei (%) [10]: 11%
Population Tubulin-Different-Phenotype (%) [10]: 4%
Total Cell Count [10]: 173
Population Apoptotic (%) [11]: 95%
Population Fragmented Nuclei (%) [11]: 14%
Population Healthy Nuclei (%) [11]: 75%
Population Hoechst High Intensity Objects (%) [11]: 3%
Population Membrane Permeable-Phenotype (%) [11]: 7%
Population Mitochondria Different-Phenotype (%) [11]: 3%
Population Mitotic Cells (%) [11]: 4%
Population Normal (%) [11]: 96%
Population Pyknosed Nuclei (%) [11]: 9%
Population Tubulin-Different-Phenotype (%) [11]: 3%
Total Cell Count [11]: 452
Population Apoptotic (%) [12]: 100%
Population Fragmented Nuclei (%) [12]: 19%
Population Healthy Nuclei (%) [12]: 72%
Population Membrane Permeable-Phenotype (%) [12]: 3%
Population Mitochondria Different-Phenotype (%) [12]: 1%
Population Mitotic Cells (%) [12]: 0%
Population Pyknosed Nuclei (%) [12]: 8%
Population Tubulin-Different-Phenotype (%) [12]: 2%
Total Cell Count [12]: 217
